Columns and labels:
[1] = biological target: T1, 5-hydroxytryptamine receptor 2C (Homo sapiens, UniProt P28335); assay: Displacement of [125I]DOI from human recombinant 5HT2C receptor expressed in HEK293 cells by scintillation counting; type: cell-based
T1 sequence (P28335 whole entry): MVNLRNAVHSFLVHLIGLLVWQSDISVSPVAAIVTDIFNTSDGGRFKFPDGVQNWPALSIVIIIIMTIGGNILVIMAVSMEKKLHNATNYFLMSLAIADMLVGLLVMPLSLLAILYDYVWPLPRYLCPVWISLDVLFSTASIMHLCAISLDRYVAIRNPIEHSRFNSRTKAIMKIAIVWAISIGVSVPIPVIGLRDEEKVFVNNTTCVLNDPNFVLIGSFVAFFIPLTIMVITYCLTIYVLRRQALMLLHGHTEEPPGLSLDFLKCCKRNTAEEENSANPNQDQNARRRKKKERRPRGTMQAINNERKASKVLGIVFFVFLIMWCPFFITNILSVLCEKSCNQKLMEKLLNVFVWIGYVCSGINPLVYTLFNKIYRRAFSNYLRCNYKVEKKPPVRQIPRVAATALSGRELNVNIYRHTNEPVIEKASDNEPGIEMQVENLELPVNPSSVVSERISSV
How it was run: (§1)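 Crude plasma membranes from HEK293 cells stably expressing the human receptor (5–25 μg protein), in 20 mM HEPES pH 7.4 with 10 mM MgCl2. Incubated with 0.5 nM [125I]DOI and test compound (1 pM–10 μM) for 1 h at room temperature; nonspecific binding defined with 10 μM cold DOI. Filtered, washed with ice-cold Tris buffer and scintillation counted in triplicate.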

[2] = biological target: 5-hydroxytryptamine receptor 2A (Homo sapiens, UniProt P28223); assay: Displacement of [125I]DOI from human recombinant 5HT2A receptor expressed in HEK293 cells by scintillation counting; type: cell-based; how it was run: as §1
hERG (KCNH2) = hERG (KCNH2) (Homo sapiens, UniProt Q12809); assay: Inhibition of human ERG at 3 uM by patch clamp assay
[3] = Antiplatelet activity in human platelet rich plasma assessed as inhibition of ADP-induced aggregation preincubated for 1 min before 5-HT and ADP challenge measured after 3 mins by turbidimetry
[4] = Total clearance in Sprague-Dawley rat at 2 mg/kg, iv after 24 hrs by HPLC/MS/MS analysis; type: ADME, organism-based; design: dose 2 mg/kg, route intravenous; conditions: in vivo
How it was run: (§2)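 Male rats fasted overnight before oral dosing; 10 mg/kg po and 2 mg/kg iv in 80% PEG400/20% phosphate buffered saline. Jugular vein blood was sampled at 0.25–21 h over 24 h, and heparin plasma was assayed by HPLC/MS/MS (MRM, positive electrospray, internal standard; LLOQ 1 ng/mL, ULOQ 2000 ng/mL). %F is taken relative to the 2 mg/kg iv dose. Mean of n = 3 animals.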

[5] = Bioavailability in Sprague-Dawley rat at 2 mg/kg, iv after 24 hrs by HPLC/MS/MS analysis; type: ADME, organism-based; conditions: in vivo; how it was run: as §2
[6] = AUC (0 to last) in Sprague-Dawley rat at 10 mg/kg, po after 24 hrs by HPLC/MS/MS analysis; type: ADME, organism-based; design: time 0 - last, dose 10 mg/kg, route oral; conditions: plasma; how it was run: as §2
[7] = Half life in Sprague-Dawley rat at 10 mg/kg, po by HPLC/MS/MS analysis; type: ADME, organism-based; design: dose 10 mg/kg, route oral; conditions: in vivo; how it was run: as §2
[8] = Volume of distribution at steady state in Sprague-Dawley rat at 2 mg/kg, iv after 24 hrs by HPLC/MS/MS analysis; type: ADME, organism-based; design: dose 2 mg/kg, route intravenous; conditions: in vivo, read-out: Vdss; how it was run: as §2
[9] = Cmax in Sprague-Dawley rat at 10 mg/kg, po after 24 hrs by HPLC/MS/MS assay; type: ADME, organism-based; design: dose 10 mg/kg, route oral; conditions: in vivo; how it was run: as §2

5-hydroxytryptamine receptor 2A, sequence (P28223 whole entry): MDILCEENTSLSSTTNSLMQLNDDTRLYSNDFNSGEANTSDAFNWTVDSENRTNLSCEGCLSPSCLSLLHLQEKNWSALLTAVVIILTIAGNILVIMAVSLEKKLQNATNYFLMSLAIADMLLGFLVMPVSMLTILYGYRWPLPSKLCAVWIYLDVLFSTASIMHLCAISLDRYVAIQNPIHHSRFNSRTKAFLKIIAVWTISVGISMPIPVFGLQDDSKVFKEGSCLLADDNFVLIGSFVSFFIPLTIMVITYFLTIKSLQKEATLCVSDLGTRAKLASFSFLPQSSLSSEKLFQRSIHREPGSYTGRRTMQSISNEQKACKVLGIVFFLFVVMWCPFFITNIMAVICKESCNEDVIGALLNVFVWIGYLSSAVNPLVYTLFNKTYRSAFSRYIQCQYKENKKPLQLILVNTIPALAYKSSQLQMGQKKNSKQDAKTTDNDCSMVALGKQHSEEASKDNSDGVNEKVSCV
hERG (KCNH2), sequence (Q12809 whole entry): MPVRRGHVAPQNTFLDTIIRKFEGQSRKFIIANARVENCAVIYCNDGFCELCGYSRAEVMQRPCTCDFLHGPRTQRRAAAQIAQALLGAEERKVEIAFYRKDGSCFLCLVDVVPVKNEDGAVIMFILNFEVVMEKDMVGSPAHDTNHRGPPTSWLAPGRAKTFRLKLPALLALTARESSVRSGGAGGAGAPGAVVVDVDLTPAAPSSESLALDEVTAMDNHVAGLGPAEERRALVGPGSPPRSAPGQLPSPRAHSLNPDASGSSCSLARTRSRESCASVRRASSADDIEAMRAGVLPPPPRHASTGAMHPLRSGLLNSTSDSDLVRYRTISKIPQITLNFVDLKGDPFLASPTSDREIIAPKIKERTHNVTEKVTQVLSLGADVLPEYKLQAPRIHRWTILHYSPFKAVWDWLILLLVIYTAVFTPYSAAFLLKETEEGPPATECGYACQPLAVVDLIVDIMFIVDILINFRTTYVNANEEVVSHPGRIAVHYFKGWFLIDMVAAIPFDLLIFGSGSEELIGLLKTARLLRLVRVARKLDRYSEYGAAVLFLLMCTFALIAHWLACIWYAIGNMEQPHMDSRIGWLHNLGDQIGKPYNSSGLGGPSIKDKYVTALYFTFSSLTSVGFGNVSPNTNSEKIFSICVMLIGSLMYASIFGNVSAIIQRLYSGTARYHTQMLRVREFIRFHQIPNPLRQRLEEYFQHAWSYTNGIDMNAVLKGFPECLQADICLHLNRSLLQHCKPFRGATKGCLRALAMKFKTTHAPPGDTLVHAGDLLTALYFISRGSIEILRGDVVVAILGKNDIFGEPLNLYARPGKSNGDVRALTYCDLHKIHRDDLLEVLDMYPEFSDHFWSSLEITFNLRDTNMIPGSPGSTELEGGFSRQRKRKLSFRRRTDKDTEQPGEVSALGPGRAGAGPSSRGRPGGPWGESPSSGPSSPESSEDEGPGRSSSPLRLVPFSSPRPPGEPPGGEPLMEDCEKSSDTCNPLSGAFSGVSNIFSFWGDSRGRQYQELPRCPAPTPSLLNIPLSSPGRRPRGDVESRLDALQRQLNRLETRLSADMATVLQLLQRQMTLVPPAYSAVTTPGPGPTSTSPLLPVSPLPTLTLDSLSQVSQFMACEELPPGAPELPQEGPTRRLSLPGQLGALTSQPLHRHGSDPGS

Row | SMILES | Ki [1] | Ki [2] | IC50 [3] | clearance [4] | bioavailability [5] | AUC(0-t) at 24 h [6] | half-life [7] | Vd [8] | Cmax [9] | inhibition at 3 µM (hERG (KCNH2))
1 | CC(=O)N1CCN(CCOc2ccc(NC(=O)c3cccc(F)c3)cc2-c2c(Cl)cnn2C)CC1 | 8600 nM | 2.2 nM | 70 nM | – | – | – | – | – | – | 43%
2 | Cn1nccc1-c1cc(NC(=O)c2cccc(C(F)(F)F)c2)ccc1OCCN1CCOCC1 | > 10000 nM | 0.7 nM | 18 nM | 160 mL/min/kg | 27% | 288 ng·h/mL | 1.8 h | 5.1 L/kg | 202 ng/mL | –
3 | COc1cccc(C(=O)Nc2ccc(OCCN)c(-c3ccnn3C)c2)c1 | 2350 nM | 2.2 nM | 6.9 nM | – | – | – | – | – | – | 22%

Continued, in another order:

Row | Ki [1] | Ki [2] | IC50 [3] | clearance [4] | bioavailability [5] | AUC(0-t) at 24 h [6] | half-life [7] | Vd [8] | Cmax [9] | SMILES | inhibition at 3 µM (hERG (KCNH2))
4 | > 10000 nM | 4.5 nM | 77 nM | – | – | – | – | – | – | COc1cccc(C(=O)Nc2ccc(OCCN3CCN(C(C)=O)CC3)c(-c3ccnn3C)c2)c1 | 24%
5 | 5610 nM | 4.3 nM | 145 nM | – | – | – | – | – | – | CC(=O)N1CCN(CCOc2ccc(NC(=O)c3cccc(C(F)(F)F)c3)cc2-c2ccnn2C)CC1 | 75%
